The list is not random: actives were taken first. Their share in the collection is about 5.1%.
NF-kB neuron act – compounds increasing NF-kB expression in human neuronal cells | NF-kB reporter expression; stronger effect = higher value | fold change at 12.5 µM | hit rate 1.6% among 190,000 | AID 1239; in the data active = fold change above about 3.3
STAT1 activator – increases IFN-gamma driven STAT1 reporter signal. NIH 3T3 STAT1-luciferase reporter, luminescence; 100% = IFN-gamma alone, no compound. activation (% of control), % at 5.5 µM. hit rate 2.6% among 200,000. AID 932;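 active = activation above the screen-wide mean activation plus 3 SD, cut at about 130% in these data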;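 note: raw ratio to IFN-gamma control signal so 100% means no change and 0% no light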
STAT3 act – activators of IL-6 induced STAT3 signaling; U3A cells, IL-6 STAT3-luciferase reporter, luminescence; 100% = signal with IL-6 EC80 alone; activation (% of control), % at 5.6 µM; hit rate 0.91% among 190,000; AID 871;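 active = activation above the screen-wide mean of compound activation plus 3 SD, cut at about 130% in these data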;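 note: 0% = background luminescence of wells with medium and substrate only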
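Material: human U3A cells carrying STAT3-luciferase construct. Measured by: reporter luminescence signal. Timing: compound 1 h, then IL-6 6 h at 37 °C.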
STAT1 inh – STAT1 signaling inhibition; hit rate 0.35% among 200,000; AID 920; NIH 3T3 STAT1-luciferase reporter, IFN-gamma, luminescence; inhibition, % at 5.5 µM;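 active = inhibition above a set limit, the mean inhibition across all tested compounds plus 3 SD, cut at about 34% in these data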;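 note: 0% = IFN-gamma with DMSO and 100% = IFN-gamma with 300 µM nifuroxazide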
APP 5'UTR act – activates APP 5'UTR luciferase reporter. SH-SY5Y APP 5'UTR luciferase reporter, luminescence; zero percent = DMSO vehicle wells. activation, % at 2 µM. hit rate 1% among 190,000;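 active = activation above a set limit, based on mean plus 3 SD of controls, cut at about 140% in these data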
STAT3 inh-1 – inhibitors of IL-6 induced STAT3 signaling; U3A cells, IL-6 STAT3-luciferase reporter, luminescence; host cell line lacks STAT1; inhibition, % at 5.5 µM; hit rate 0.89% among 190,000; AID 862;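 active = inhibition above the mean inhibition across all screened compounds plus 3 SD, cut at about 44% in these data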;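 note: 0% = DMSO only wells and 100% = 100 µM nifuroxazide control wells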
STAT3 inh-2 – STAT3 inhibition, confirmation assay; U3A cells, IL-6 STAT3 luciferase reporter, luminescence; cell line lacks STAT1; shares compounds with STAT3 inh-1; hit rate 45% among 1,200; AID 1265; inhibition, % at 5.7 µM;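 active = inhibition above the hit cutoff computed for the primary STAT3 screen, cut at about 44% in these data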;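 note: 0% = IL-6 plus DMSO and 100% = IL-6 plus nifuroxazide control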
NFkB inh STAT3ct – inhibits NF-kappaB, counter-screen to STAT3 inhibitors. inhibition, % at 5.7 µM. hit rate 36% among 1,200. HEK293T NF-kB luciferase reporter, TNF-alpha induced. shares compounds with STAT3 inh-1. AID 1308;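 active = inhibition above the mean of solvent-only control wells plus 3 SD, cutoff set per campaign, cut at about 13% in these data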;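 note: 0% = TNF-alpha with DMSO and 100% = TNF-alpha with MG high control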
STAT1 inh STAT3c – STAT1 inhibition in STAT3 inhibitor counter-screen. shares compounds with STAT3 inh-1. NIH 3T3 STAT1-luciferase reporter, IFN-gamma induced, luminescence. inhibition, % at 5.7 µM. hit rate 27% among 1,200;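 active = inhibition above the mean plus 3 SD of solvent-only control wells, limit set per screening run, cut at about 16% in these data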;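 note: 0% = DMSO with IFN-gamma and 100% = nifuroxazide control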
Active calls of the source: *; nt = no result given.

SMILES	NF-kB neuron act	STAT1 activator	STAT3 act	STAT1 inh	APP 5'UTR act	STAT3 inh-1	STAT3 inh-2	NFkB inh STAT3ct	STAT1 inh STAT3c
CC1CN(C(=O)c2cccc(COc3ccc(Br)cc3)c2)CC(C)O1 (stereo unspecified)	2.46	123.9	120.1	-26.8	72.0	-20.9	nt	nt	nt
Cc1ccc2c(c1)C1(C(=O)N2)N2CCCC2C(C(=O)c2ccc3ccccc3c2)C12C(=O)Nc1ccccc12 (stereo unspecified)	nt	nt	nt	nt	30.7	nt	nt	nt	nt
O=C(CSC1=NCCS1)Nc1ccnc2ccccc12	0.78	70.2	49.3	32.4	24.3	64.2*	74.7*	20.8*	24.1*
CCn1c(=O)c2c(nc3n2CCN3c2ccccc2)n(C)c1=O	1.11	106.6	82.5	-9.4	6.7	25.7	nt	nt	nt
CCOc1ccc(N=c2scc(-c3ccc(OC)cc3)n2CCO)cc1	0.91	97.5	54.3	2.7	29.9	58.8*	17.6	-1.9	-4.7
CCN(CC)S(=O)(=O)c1ccc(Oc2ccc(S(=O)(=O)N(CC)CC)cc2)cc1	0.48	76.0	35.5	27.7	0.2	77.7*	67.5*	27.2*	25.8*
CN(C)c1ccc(C(=S)Nc2ccccc2)cc1	2.94	138.8*	52.9	-43.9	132.2	57.2*	23.2	-36.8	-108.6
Brc1ccc(Cn2c(-c3ccc(Br)o3)nc3ccccc32)o1	1.16	109.8	100.9	-10.8	29.2	2.7	nt	nt	nt
CC(=O)c1sc(-c2cccc(Cl)c2)nc1C	1.36	108.0	93.8	-8.7	15.8	9.8	nt	nt	nt
O=C(c1cc2sccc2n1Cc1ccc(F)cc1)N1CCN(c2nc3ccccc3s2)CC1	0.75	88.7	62.1	22.0	-2.4	46.6*	36.4	8.4	16.9*
C/C(N)=C(/C#N)C(=O)CSc1nnc(-c2ccc3c(c2)OCO3)o1	6.9*	133.8*	62.6	-36.8	99.7	48.0*	18.4	-9.0	-96.9
Cc1ccc(C(=O)Nc2cc([N+](=O)[O-])ccc2F)s1	1.36	104.3	83.1	-4.9	0.8	22.7	nt	nt	nt
COc1ccc(OC)c(NC(=O)/C=C/c2ccccc2[N+](=O)[O-])c1	0.67	98.6	98.4	1.6	29.4	4.1	nt	nt	nt
CCCC(=O)N1CCN(c2ccc(NC(=O)c3cc4ccccc4o3)cc2Cl)CC1	0.34	89.1	60.1	11.7	6.6	50.3*	43.2	2.6	-2.5
Cc1ccc(Cn2ncc3c(N4CCN(Cc5ccc(Cl)cc5)CC4)ncnc32)cc1	0.86	98.8	54.0	1.3	1.2	53.9*	48.8*	25.0*	3.0
Cc1nc(NCc2ccccn2)c2ccccc2n1	0.71	83.8	61.9	17.5	-28.9	48.6*	32.4	1.2	11.8
CS(=O)(=O)c1ccc(C(=O)N2CCN(Cc3ccccc3)CC2)cc1	1.11	104.8	98.7	-5.2	12.4	7.3	nt	nt	nt
Cc1cccc(N2CCN(C(=S)Nc3ccc4nc5n(c(=O)c4c3)CCCCC5)CC2)c1C	1.37	102.9	95.7	-4.7	10.4	9.4	nt	nt	nt
COc1ccc(C(=O)/C=C/N(C)C)cc1	1.46	107.2	111.9	-8.0	5.8	-3.4	nt	nt	nt
COc1cc(OC)cc(C(=O)Nc2nnc(NC(=S)Nc3ccccc3)s2)c1	1.16	93.7	49.8	7.1	15.1	60.7*	58.9*	-14.1	-14.0
COc1ccc(-c2nnc(N(C)C(=O)C3CCCO3)s2)cc1 (stereo unspecified)	2.64	121.4	94.7	-23.7	54.6	8.5	nt	nt	nt
COc1ccc(-n2c(-c3ccc(Br)cc3)c[n+]3c2SC(C)C3)cc1 (stereo unspecified)	0.78	83.8	65.6	17.1	36.6	45.9*	40.7	-5.1	22.2*
Cc1ccc(CN=C2Nc3ccccc3CS2)cc1	6.76*	102.1	57.4	-2.4	143.2*	58.9*	-3.5	-27.3	-99.8
CCOC(=O)N1CCC(NC(=O)C2CCCN(Cc3nc(-c4cccc(Cl)c4)oc3C)C2)CC1 (stereo unspecified)	0.63	76.9	60.1	25.5	1.2	53.6*	38.3	13.4*	24.0*
CC1(C)CC(=O)c2sc(NC(=O)c3cccs3)nc2C1	3.44*	103.4	65.8	7.7	118.2	43.7*	17.7	-13.6	-10.2
SMILES	NF-kB neuron act	STAT1 activator	STAT3 act	STAT1 inh	APP 5'UTR act	STAT3 inh-1	STAT3 inh-2	NFkB inh STAT3ct	STAT1 inh STAT3c
Cc1cc(C)c(S(=O)(=O)N2CCCCC2)c(C)c1N(C)S(=O)(=O)c1ccc(Cl)cc1	0.93	97.3	103.0	3.0	-2.3	2.1	nt	nt	nt
COc1ccc(C(=O)Nc2ccc(-c3ccc(C)o3)cc2)cc1S(=O)(=O)N1CCOCC1	1.32	100.1	45.2	-0.1	-13.6	70.2*	71.3*	28.3*	0.9
CC(C)(CO)C(O)C(=O)NCCC#N (stereo unspecified)	0.94	95.3	104.6	4.0	-4.9	-4.4	nt	nt	nt
c1csc(CNc2ccc3c(c2)OCCO3)c1	1.2	85.7	27.7	15.8	0.0	85.5*	-92.9	-7.2	-80.2
O=C(Nc1cccc2ncccc12)c1ccc2c(c1)OCCO2	1.37	94.8	86.5	5.7	5.4	18.9	nt	nt	nt
Cc1ccc(OCC(=O)NNC(=O)C(=O)N2CCCC2)c(C)c1	1.1	86.3	77.6	15.0	-4.7	31.9	nt	nt	nt
O=C(Nc1ccccn1)c1onc2c1CCCC2	1.08	102.6	42.5	-3.0	149.6*	69.4*	53.1*	16.5*	-11.6
O=C(COc1ccc(Cl)cc1)Nc1ncc([N+](=O)[O-])s1	2.11	69.8	62.5	31.3	116.1	47.7*	8.0	-8.8	-42.4
CCOc1ccccc1C(=O)Nc1cc(Cl)ccc1O	0.82	91.8	114.6	2.3	1.1	-16.1	nt	nt	nt
Cn1ncc(Cl)c1C(=O)N1CCCc2ccccc21	0.99	98.1	99.1	2.0	14.8	1.4	nt	nt	nt
O=c1oc2ccc(Br)cc2cc1-c1nc2ccccc2o1	1.16	103.4	102.7	-3.7	2.5	-0.5	nt	nt	nt
CCCN(C(=O)c1ccco1)c1nnc(-c2cccc(C)c2)s1	1.68	99.3	100.8	-0.8	47.9	3.6	nt	nt	nt
O=C1C=C(NC2=CC3OC(c4ccccc4)OCC3OC2=O)CCC1 (stereo unspecified)	0.96	84.0	56.5	17.9	-12.8	51.2*	36.4	20.7*	17.8*
COc1ccc(CCN2C(=O)CS/C2=N\NC(=O)c2cccs2)cc1OC	1.11	89.4	102.3	10.3	-5.5	2.0	nt	nt	nt
Cc1ccc(OCCN2CCN(C(=O)CCC(=O)Nc3nnc(C(C)C)s3)CC2)cc1	1.7	92.0	62.0	8.9	-16.1	49.5*	41.8	7.3	3.4
CCOC(=O)Cc1csc(N/N=C/c2ccc(C(F)(F)F)cc2)n1	1.12	77.0	56.9	25.5	-31.1	60.0*	22.3	13.3*	-46.6
O=S(=O)(c1ccccc1)N1CCC(O)(CSc2ccc(Cl)cc2)CC1	0.89	90.2	40.2	11.0	-1.6	76.3*	47.2*	16.7*	4.4
CCOc1cccc(C(=O)Nc2nnc(-c3ccco3)s2)c1	3.3*	124.6	60.9	-26.8	119.8	47.2*	7.1	-15.1	-61.4

Source: PubChem BioAssay
